Assay results taken from ChEMBL document CHEMBL4270599, “Synthesis of a 3'-C-ethynyl-β-d-ribofuranose purine nucleoside library: Discovery of C7-deazapurine analogs as potent antiproliferative nucleosides” (Eur J Med Chem, 2018).
pIC50: −log10 of the molar value.

Key:
MDA-MB-435 = test: Cytotoxicity against human MDA-MB-435 cells after 48 hrs by SRB assay; type: functional; conditions: MDA-MB-435, 48 h; for GI50: read-out: pGI50 (converted); for CC50: read-out: pLC50 (the source's name) (converted)
Malme-3M = test: Cytotoxicity against human MALME-3M cells after 48 hrs by SRB assay; type: functional; conditions: for CC50: read-out: pLC50 (the source's name) (converted)
HMEC-1 = test: Antiproliferative activity against HMEC1 cells after 4 days by Coulter counter method; type: cell-based; conditions: Homo sapiens, HMEC-1, 96 h
Method in brief: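 Primary HUVEC, primary HMVEC-d and the HMEC-1 line seeded at 20,000 cells/well in gelatin-coated plates in EC growth medium (EGM2). After overnight incubation, 5-fold compound dilutions added. Cells proliferated four days with compound, then trypsinized and counted by Coulter counter to derive IC₅₀.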

SR = test: Growth inhibition of human SR cells assessed as cell growth at 10^-5 M incubated for 48 hrs by sulforhodamine B assay relative to control; type: functional; conditions: read-out: Activity
HCC 2998 = test: Cytotoxicity against human HCC2998 cells after 48 hrs by SRB assay; type: functional; conditions: HCC 2998, 48 h; for GI50: read-out: pGI50 (converted); for CC50: read-out: pLC50 (the source's name) (converted)
IGROV-1 [1] = test: Growth inhibition of human IGROV1 cells assessed as cell growth at 10^-8 M incubated for 48 hrs by sulforhodamine B assay relative to control; type: functional; conditions: IGROV-1, 48 h, read-out: Activity
K562 [2] = test: Growth inhibition of human K562 cells assessed as cell growth at 10^-4 M incubated for 48 hrs by sulforhodamine B assay relative to control; type: functional; conditions: K562, 48 h, read-out: Activity
NCI-H226 = test: Growth inhibition of human NCI-H226 cells assessed as cell growth at 10^-5 M incubated for 48 hrs by sulforhodamine B assay relative to control; type: functional; conditions: NCI-H226, 48 h, read-out: Activity
K562 [3] = test: Growth inhibition of human K562 cells assessed as cell growth at 10^-7 M incubated for 48 hrs by sulforhodamine B assay relative to control; type: functional; conditions: K562, 48 h, read-out: Activity
IGROV-1 [4] = test: Growth inhibition of human IGROV1 cells assessed as cell growth at 10^-4 M incubated for 48 hrs by sulforhodamine B assay relative to control; type: functional; conditions: IGROV-1, 48 h, read-out: Activity
CCRF-CEM = test: Growth inhibition of human CCRF-CEM cells assessed as cell growth at 10^-4 M incubated for 48 hrs by sulforhodamine B assay relative to control; type: functional; conditions: read-out: Activity
786-0 = test: Growth inhibition of human 786-0 cells assessed as cell growth at 10^-8 M incubated for 48 hrs by sulforhodamine B assay relative to control; type: functional; conditions: 786-0, 48 h, read-out: Activity
TK-10 = test: Growth inhibition of human TK10 cells assessed as cell growth at 10^-4 M incubated for 48 hrs by sulforhodamine B assay relative to control; type: functional; conditions: TK-10, 48 h, read-out: Activity
SF-295 = test: Growth inhibition of human SF295 cells assessed as cell growth at 10^-8 M incubated for 48 hrs by sulforhodamine B assay relative to control; type: functional; conditions: SF-295, 48 h, read-out: Activity
SK-MEL-5 = test: Growth inhibition of human SK-MEL-5 cells assessed as cell growth at 10^-8 M incubated for 48 hrs by sulforhodamine B assay relative to control; type: functional; conditions: SK-MEL-5, 48 h, read-out: Activity
SF-539 = test: Cytotoxicity against human SF539 cells after 48 hrs by SRB assay; type: functional; conditions: SF-539, 48 h; for GI50: read-out: pGI50 (converted)
SK-MEL-28 = test: Growth inhibition of human SK-MEL-28 cells assessed as cell growth at 10^-7 M incubated for 48 hrs by sulforhodamine B assay relative to control; type: functional; conditions: SK-MEL-28, 48 h, read-out: Activity
ACHN [5] = test: Cytotoxicity against human ACHN cells after 48 hrs by SRB assay; type: functional; conditions: for CC50: read-out: LC50 (the source's name)
A498 = test: Growth inhibition of human A498 cells assessed as cell growth at 10^-8 M incubated for 48 hrs by sulforhodamine B assay relative to control; type: functional; conditions: A498, 48 h, read-out: Activity
DU-145 [6] = test: Growth inhibition of human DU145 cells assessed as cell growth at 10^-8 M incubated for 48 hrs by sulforhodamine B assay relative to control; type: functional; conditions: DU-145, 48 h, read-out: Activity
HT-29 = test: Growth inhibition of human HT-29 cells assessed as cell growth at 10^-6 M incubated for 48 hrs by sulforhodamine B assay relative to control; type: functional; conditions: HT-29, 48 h, read-out: Activity
DU-145 [7] = test: Growth inhibition of human DU145 cells assessed as cell growth at 10^-6 M incubated for 48 hrs by sulforhodamine B assay relative to control; type: functional; conditions: DU-145, 48 h, read-out: Activity
NCI-H522 = test: Growth inhibition of human NCI-H522 cells assessed as cell growth at 10^-8 M incubated for 48 hrs by sulforhodamine B assay relative to control; type: functional; conditions: NCI-H522, 48 h, read-out: Activity
EKVX = test: Cytotoxicity against human EKVX cells after 48 hrs by SRB assay; type: functional; conditions: for GI50: read-out: pGI50 (converted)
KM12 = test: Growth inhibition of human KM12 cells assessed as cell growth at 10^-6 M incubated for 48 hrs by sulforhodamine B assay relative to control; type: functional; conditions: KM12, 48 h, read-out: Activity
ACHN [8] = test: Growth inhibition of human ACHN cells assessed as cell growth at 10^-6 M incubated for 48 hrs by sulforhodamine B assay relative to control; type: functional; conditions: read-out: Activity
U-251 = test: Growth inhibition of human U251 cells assessed as cell growth at 10^-7 M incubated for 48 hrs by sulforhodamine B assay relative to control; type: functional; conditions: U-251, 48 h, read-out: Activity
NCI-H322M = test: Cytotoxicity against human NCI-H322M cells after 48 hrs by SRB assay; type: functional; conditions: for GI50: read-out: pGI50 (converted)
HCT-116 = test: Growth inhibition of human HCT116 cells assessed as cell growth at 10^-5 M incubated for 48 hrs by sulforhodamine B assay relative to control; type: functional; conditions: HCT-116, 48 h, read-out: Activity
COLO 205 = test: Growth inhibition of human COLO205 cells assessed as cell growth at 10^-7 M incubated for 48 hrs by sulforhodamine B assay relative to control; type: functional; conditions: COLO 205, 48 h, read-out: Activity
NCI-H23 = test: Growth inhibition of human NCI-H23 cells assessed as cell growth at 10^-5 M incubated for 48 hrs by sulforhodamine B assay relative to control; type: functional; conditions: NCI-H23, 48 h, read-out: Activity
MCF7 = test: Cytotoxicity against human MCF7 cells after 48 hrs by SRB assay; type: functional; conditions: MCF7, 48 h; for GI50: read-out: pGI50 (converted)
[9] = read-out: LC50 (the source's name)
[10] = read-out: pLC50 (the source's name) (converted)

C#C[C@@]1(O)[C@@H](CO)O[C@@H](n2ccc3c(N)ncnc32)[C@@H]1O
TGI (MDA-MB-435; read-out: TGI): 3.49 µM | GI50 (MDA-MB-435): 1.48 µM | CC50 (MDA-MB-435): 8.13 µM | TGI (MDA-MB-435; read-out: pTGI (converted)): 3.47 µM | GI50 (Malme-3M; read-out: GI50): 1.68 µM | TGI (Malme-3M; read-out: TGI): 5.55 µM | GI50 (Malme-3M; read-out: pGI50 (converted)): 1.66 µM | CC50 (Malme-3M): 30.9 µM | TGI (Malme-3M; read-out: pTGI (converted)): 5.5 µM | pIC50 (HMEC-1): 7.21 | growth at 10 µM (SR): 15% | TGI (HCC 2998; read-out: TGI): 3.12 µM | GI50 (HCC 2998): 1.45 µM | CC50 (HCC 2998): 6.76 µM | TGI (HCC 2998; read-out: pTGI (converted)): 3.09 µM | growth at 0.01 µM (IGROV-1 [1]): 101% | growth at 100 µM (K562 [2]): 2% | growth at 10 µM (NCI-H226): -42% | growth at 0.1 µM (K562 [3]): 93% | growth at 100 µM (IGROV-1 [4]): -28% | growth at 100 µM (CCRF-CEM): 9% | growth at 0.01 µM (786-0): 91% | growth at 100 µM (TK-10): -5% | growth at 0.01 µM (SF-295): 89% | growth at 0.01 µM (SK-MEL-5): 102% | CC50 (SF-539; [9]): 11.6 µM | TGI (SF-539; read-out: TGI): 4.44 µM | GI50 (SF-539): 1.91 µM | CC50 (SF-539; [10]): 11.7 µM | TGI (SF-539; read-out: pTGI (converted)): 4.47 µM | growth at 0.1 µM (SK-MEL-28): 97% | GI50 (ACHN [5]): 0.562 µM | CC50 (ACHN [5]): > 100 µM | TGI (ACHN [5]; read-out: TGI): 4.48 µM | TGI (ACHN [5]; read-out: pTGI (converted)): 4.47 µM | growth at 0.01 µM (A498): 85% | growth at 0.01 µM (DU-145 [6]): 103% | growth at 1 µM (HT-29): 49% | growth at 1 µM (DU-145 [7]): 34% | growth at 0.01 µM (NCI-H522): 90% | TGI (EKVX; read-out: TGI): 5.43 µM | GI50 (EKVX): 1.51 µM | CC50 (EKVX; [10]): > 100 µM | TGI (EKVX; read-out: pTGI (converted)): 5.37 µM | growth at 1 µM (KM12): 67% | growth at 1 µM (ACHN [8]): 33% | growth at 0.1 µM (U-251): 107% | TGI (NCI-H322M; read-out: TGI): 6.08 µM | GI50 (NCI-H322M): 1.29 µM | CC50 (NCI-H322M; [10]): 50.1 µM | TGI (NCI-H322M; read-out: pTGI (converted)): 6.03 µM | growth at 10 µM (HCT-116): 2% | growth at 0.1 µM (COLO 205): 97% | growth at 10 µM (NCI-H23): -32% | TGI (MCF7; read-out: TGI): 5.66 µM | GI50 (MCF7): 0.24 µM | CC50 (MCF7; [10]): 85.1 µM | TGI (MCF7; read-out: pTGI (converted)): 5.62 µM

C#C[C@@]1(O)[C@@H](CO)O[C@@H](n2cc(F)c3c(N)ncnc32)[C@@H]1O
TGI (MDA-MB-435; read-out: TGI): 3.26 µM | GI50 (MDA-MB-435): 0.417 µM | CC50 (MDA-MB-435): 45.7 µM | TGI (MDA-MB-435; read-out: pTGI (converted)): 3.24 µM | TGI (Malme-3M; read-out: TGI): 1.81 µM | GI50 (Malme-3M; read-out: pGI50 (converted)): 0.363 µM | CC50 (Malme-3M): > 100 µM | TGI (Malme-3M; read-out: pTGI (converted)): 1.82 µM | pIC50 (HMEC-1): 7.21 | growth at 10 µM (SR): 4% | TGI (HCC 2998; read-out: TGI): 2.82 µM | GI50 (HCC 2998): 0.603 µM | CC50 (HCC 2998): 15.8 µM | TGI (HCC 2998; read-out: pTGI (converted)): 2.82 µM | growth at 0.01 µM (IGROV-1 [1]): 105% | growth at 100 µM (K562 [2]): 6% | growth at 10 µM (NCI-H226): -44% | growth at 0.1 µM (K562 [3]): 78% | growth at 100 µM (IGROV-1 [4]): -38% | growth at 100 µM (CCRF-CEM): 1% | growth at 0.01 µM (786-0): 94% | growth at 100 µM (TK-10): -24% | growth at 0.01 µM (SF-295): 98% | growth at 0.01 µM (SK-MEL-5): 92% | CC50 (SF-539; [9]): > 100 µM | TGI (SF-539; read-out: TGI): 5.29 µM | GI50 (SF-539): 1.32 µM | TGI (SF-539; read-out: pTGI (converted)): 5.25 µM | growth at 0.1 µM (SK-MEL-28): 95% | GI50 (ACHN [5]): 0.24 µM | CC50 (ACHN [5]): > 100 µM | TGI (ACHN [5]; read-out: TGI): > 100 µM | TGI (ACHN [5]; read-out: pTGI (converted)): > 100 µM | growth at 0.01 µM (A498): 86% | growth at 0.01 µM (DU-145 [6]): 103% | growth at 1 µM (HT-29): 11% | growth at 1 µM (DU-145 [7]): 16% | growth at 0.01 µM (NCI-H522): 84% | CC50 (EKVX; [9]): > 100 µM | TGI (EKVX; read-out: TGI): 11.3 µM | GI50 (EKVX): 0.676 µM | TGI (EKVX; read-out: pTGI (converted)): 11.2 µM | growth at 1 µM (KM12): 35% | growth at 1 µM (ACHN [8]): 9% | growth at 0.1 µM (U-251): 99% | CC50 (NCI-H322M; [9]): > 100 µM | TGI (NCI-H322M; read-out: TGI): 4.48 µM | GI50 (NCI-H322M): 0.501 µM | TGI (NCI-H322M; read-out: pTGI (converted)): 4.47 µM | growth at 10 µM (HCT-116): -9% | growth at 0.1 µM (COLO 205): 81% | growth at 10 µM (NCI-H23): -4% | CC50 (MCF7; [9]): > 100 µM | GI50 (MCF7): 0.102 µM
